pEC50, pIC50: −log10 of the molar value. A value given as a limit tells only on which side of the number the result lay.

Assay [1] addresses Metabotropic glutamate receptor 2 (Rattus norvegicus, UniProt P31421). Put plainly: Effect on Metabotropic glutamate receptor 2. The procedure, abridged: (§1)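 Stably transfected CHO cells grown in DMEM with 2 mM glutamine, 1% proline and 10% dialyzed FCS, at 37 °C in 5% CO2. Cells seeded 2 days before assay. Ligand tested at 1 mM, both alone and with 30 μM (S)-Glu. Each experiment run at least twice in triplicate.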

Assay [2] deals with Metabotropic glutamate receptor 4 (Rattus norvegicus, UniProt P31423). Put plainly: Effect on Metabotropic glutamate receptor 4. The procedure, abridged: (§2)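 Stably transfected CHO cells (mGlu3, mGlu4a or mGlu6) incubated 10 min in PBS with ligand, 10 μM forskolin and 1 mM IBMX. cAMP measured by RIA; agonism taken as percent decrease of forskolin-induced cAMP versus control. For antagonism, 20 min preincubation with ligand in PBS/1 mM IBMX, then 10 min with ligand plus 30 μM (S)-Glu, forskolin and IBMX. EC50 ± SEM from at least two independent experiments in triplicate.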

The target in assay [3] is Metabotropic glutamate receptor 6 (Rattus norvegicus, UniProt P35349). Kind of assay: Effect on Metabotropic glutamate receptor 6. The procedure, abridged:
as §2

Assay [4] deals with Metabotropic glutamate receptor 1 (Rattus norvegicus, UniProt P23385). Kind of assay: Effect on Metabotropic glutamate receptor 1. The procedure, abridged:
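CHO cells stably expressing mGlu1a, plated two days before assay and labelled with [3H]inositol (2 μCi/mL) for 24 h. Ligand given in PBS–LiCl for 20 min; read-out is 3H mono-, bis- and tris-inositol phosphates separated by ion exchange, expressed as fold increase over control. For antagonism, a 20 min ligand preincubation was followed by ligand plus 30 μM (S)-Glu. At least two experiments, each in triplicate.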

A further assay addresses Glutamate NMDA receptor. Put plainly: Inhibitory activity against N-methyl-D-aspartate glutamate receptor. The format is protein-complex assay.
The target of assay [5] is Metabotropic glutamate receptor 3 (Rattus norvegicus, UniProt P31422). Kind of assay: Effect on Metabotropic glutamate receptor 3. The procedure, abridged: as §2
The target of assay [6] is Metabotropic glutamate receptor 5 (Rattus norvegicus, UniProt P31424). Kind of assay: Effect on Metabotropic glutamate receptor 5. The essentials:
as §1

The target of assay [7] is Metabotropic glutamate receptor 7 (Rattus norvegicus, UniProt P35400). Kind of assay: Effect on Metabotropic glutamate receptor 7. The essentials: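 mGlu7-expressing CHO cells run in the forskolin (10 μM)/IBMX (1 mM) cAMP assay for 10 min, with cAMP measured by RIA as percent inhibition. Test ligand at 10 mM. For antagonism, 20 min preincubation, then ligand plus 1 mM (S)-AP4 as the agonist. Run at least twice in triplicate.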
Metabotropic glutamate receptor 7, sequence (P35400 whole entry): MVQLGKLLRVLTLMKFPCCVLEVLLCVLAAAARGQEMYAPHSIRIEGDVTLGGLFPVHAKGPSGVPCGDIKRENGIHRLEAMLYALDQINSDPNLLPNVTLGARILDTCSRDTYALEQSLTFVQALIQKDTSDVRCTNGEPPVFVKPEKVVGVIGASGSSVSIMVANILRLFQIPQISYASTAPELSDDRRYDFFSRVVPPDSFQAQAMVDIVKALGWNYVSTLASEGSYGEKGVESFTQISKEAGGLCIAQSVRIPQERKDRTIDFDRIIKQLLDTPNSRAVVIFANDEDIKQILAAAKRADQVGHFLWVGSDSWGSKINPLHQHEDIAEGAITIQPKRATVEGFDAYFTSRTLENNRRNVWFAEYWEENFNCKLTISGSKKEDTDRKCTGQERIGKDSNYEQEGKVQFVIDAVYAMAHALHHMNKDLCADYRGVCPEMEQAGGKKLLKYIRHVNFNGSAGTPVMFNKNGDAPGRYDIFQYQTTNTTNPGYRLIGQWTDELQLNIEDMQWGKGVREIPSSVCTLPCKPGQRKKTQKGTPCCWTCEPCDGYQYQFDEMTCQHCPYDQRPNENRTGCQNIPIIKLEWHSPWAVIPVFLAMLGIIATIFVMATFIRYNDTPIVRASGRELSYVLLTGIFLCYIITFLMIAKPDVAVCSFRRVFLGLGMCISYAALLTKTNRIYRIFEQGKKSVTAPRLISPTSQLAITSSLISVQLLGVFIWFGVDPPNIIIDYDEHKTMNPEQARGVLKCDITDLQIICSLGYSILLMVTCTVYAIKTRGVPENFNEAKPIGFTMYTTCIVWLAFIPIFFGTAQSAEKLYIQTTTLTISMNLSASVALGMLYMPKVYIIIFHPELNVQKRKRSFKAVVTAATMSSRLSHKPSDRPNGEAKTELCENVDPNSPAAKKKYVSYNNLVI

Metabotropic glutamate receptor 5, sequence (P31424 whole entry): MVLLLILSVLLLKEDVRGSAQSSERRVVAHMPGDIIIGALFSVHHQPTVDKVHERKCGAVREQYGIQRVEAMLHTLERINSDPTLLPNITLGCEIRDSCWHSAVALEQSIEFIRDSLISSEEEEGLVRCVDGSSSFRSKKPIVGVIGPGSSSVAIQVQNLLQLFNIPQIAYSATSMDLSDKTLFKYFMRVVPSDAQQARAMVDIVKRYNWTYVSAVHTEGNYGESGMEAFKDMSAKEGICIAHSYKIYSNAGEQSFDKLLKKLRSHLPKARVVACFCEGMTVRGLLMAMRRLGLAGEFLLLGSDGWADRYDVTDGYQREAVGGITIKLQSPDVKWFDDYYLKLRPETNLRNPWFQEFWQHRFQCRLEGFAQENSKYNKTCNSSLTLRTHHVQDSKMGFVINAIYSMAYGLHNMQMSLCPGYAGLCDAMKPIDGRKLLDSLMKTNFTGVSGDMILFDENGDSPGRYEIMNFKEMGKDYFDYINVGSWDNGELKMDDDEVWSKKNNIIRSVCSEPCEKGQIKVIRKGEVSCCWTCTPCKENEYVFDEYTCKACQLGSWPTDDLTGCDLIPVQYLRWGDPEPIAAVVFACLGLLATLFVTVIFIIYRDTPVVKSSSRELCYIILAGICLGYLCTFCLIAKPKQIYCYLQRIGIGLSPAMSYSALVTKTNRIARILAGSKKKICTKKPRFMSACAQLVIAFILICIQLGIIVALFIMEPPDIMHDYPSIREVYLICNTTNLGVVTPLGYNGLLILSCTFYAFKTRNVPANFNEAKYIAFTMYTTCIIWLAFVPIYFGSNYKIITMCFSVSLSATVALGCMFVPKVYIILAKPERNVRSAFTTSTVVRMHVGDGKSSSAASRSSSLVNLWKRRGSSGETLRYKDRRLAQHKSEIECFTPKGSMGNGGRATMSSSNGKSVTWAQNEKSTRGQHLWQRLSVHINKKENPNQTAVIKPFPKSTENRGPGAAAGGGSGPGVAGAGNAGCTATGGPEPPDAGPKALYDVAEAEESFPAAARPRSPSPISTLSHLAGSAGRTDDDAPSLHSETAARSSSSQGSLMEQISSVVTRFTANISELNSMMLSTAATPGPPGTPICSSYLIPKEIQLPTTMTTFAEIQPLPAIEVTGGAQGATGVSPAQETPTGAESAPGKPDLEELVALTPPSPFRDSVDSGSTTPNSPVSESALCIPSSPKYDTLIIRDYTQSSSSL
Metabotropic glutamate receptor 3, sequence (P31422 whole entry): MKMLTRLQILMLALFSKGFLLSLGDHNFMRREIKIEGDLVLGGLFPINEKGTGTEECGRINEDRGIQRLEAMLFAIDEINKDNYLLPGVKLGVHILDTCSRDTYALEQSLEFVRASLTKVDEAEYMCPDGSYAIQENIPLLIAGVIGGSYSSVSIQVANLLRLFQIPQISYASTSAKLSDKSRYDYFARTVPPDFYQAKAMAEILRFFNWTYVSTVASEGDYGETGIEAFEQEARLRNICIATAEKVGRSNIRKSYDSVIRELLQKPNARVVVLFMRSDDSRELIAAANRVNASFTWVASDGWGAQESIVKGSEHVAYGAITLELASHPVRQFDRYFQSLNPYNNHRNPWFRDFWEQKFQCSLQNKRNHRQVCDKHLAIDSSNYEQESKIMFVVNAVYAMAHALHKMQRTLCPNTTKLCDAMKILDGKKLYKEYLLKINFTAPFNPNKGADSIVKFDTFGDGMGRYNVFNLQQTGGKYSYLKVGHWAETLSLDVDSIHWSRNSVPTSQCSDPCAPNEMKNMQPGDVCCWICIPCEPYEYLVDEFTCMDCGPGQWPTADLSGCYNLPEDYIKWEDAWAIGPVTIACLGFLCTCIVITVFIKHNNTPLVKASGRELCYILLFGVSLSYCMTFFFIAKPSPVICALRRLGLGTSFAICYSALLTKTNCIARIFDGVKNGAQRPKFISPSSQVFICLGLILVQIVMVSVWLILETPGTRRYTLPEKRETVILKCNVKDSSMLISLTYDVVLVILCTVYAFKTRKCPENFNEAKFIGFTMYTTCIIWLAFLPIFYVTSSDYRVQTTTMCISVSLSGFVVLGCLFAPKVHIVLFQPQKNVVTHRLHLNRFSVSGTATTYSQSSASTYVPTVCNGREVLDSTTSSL
Metabotropic glutamate receptor 4, sequence (P31423 whole entry): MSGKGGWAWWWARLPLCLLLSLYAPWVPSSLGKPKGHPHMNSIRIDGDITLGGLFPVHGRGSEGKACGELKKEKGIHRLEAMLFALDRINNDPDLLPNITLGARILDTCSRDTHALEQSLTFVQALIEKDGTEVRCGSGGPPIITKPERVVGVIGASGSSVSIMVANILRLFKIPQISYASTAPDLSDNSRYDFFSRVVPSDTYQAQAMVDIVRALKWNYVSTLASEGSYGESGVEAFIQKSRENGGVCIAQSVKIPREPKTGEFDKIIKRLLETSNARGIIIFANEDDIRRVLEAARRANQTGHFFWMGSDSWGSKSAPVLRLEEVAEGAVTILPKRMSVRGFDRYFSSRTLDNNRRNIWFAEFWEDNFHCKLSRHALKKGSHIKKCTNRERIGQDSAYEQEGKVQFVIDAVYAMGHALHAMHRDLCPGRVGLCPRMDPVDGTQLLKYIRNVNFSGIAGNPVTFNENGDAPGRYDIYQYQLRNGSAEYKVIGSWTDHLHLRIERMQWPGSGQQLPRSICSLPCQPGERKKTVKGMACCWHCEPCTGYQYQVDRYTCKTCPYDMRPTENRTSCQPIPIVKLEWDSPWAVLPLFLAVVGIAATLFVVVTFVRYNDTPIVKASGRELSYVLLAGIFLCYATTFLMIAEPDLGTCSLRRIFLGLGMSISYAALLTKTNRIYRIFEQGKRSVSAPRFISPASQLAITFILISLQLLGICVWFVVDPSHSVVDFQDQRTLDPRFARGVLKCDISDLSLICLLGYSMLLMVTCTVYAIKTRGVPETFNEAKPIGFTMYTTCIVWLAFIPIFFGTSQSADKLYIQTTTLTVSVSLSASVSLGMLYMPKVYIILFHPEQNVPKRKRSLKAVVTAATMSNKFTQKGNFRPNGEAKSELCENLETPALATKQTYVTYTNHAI
Metabotropic glutamate receptor 1, sequence (P23385 whole entry): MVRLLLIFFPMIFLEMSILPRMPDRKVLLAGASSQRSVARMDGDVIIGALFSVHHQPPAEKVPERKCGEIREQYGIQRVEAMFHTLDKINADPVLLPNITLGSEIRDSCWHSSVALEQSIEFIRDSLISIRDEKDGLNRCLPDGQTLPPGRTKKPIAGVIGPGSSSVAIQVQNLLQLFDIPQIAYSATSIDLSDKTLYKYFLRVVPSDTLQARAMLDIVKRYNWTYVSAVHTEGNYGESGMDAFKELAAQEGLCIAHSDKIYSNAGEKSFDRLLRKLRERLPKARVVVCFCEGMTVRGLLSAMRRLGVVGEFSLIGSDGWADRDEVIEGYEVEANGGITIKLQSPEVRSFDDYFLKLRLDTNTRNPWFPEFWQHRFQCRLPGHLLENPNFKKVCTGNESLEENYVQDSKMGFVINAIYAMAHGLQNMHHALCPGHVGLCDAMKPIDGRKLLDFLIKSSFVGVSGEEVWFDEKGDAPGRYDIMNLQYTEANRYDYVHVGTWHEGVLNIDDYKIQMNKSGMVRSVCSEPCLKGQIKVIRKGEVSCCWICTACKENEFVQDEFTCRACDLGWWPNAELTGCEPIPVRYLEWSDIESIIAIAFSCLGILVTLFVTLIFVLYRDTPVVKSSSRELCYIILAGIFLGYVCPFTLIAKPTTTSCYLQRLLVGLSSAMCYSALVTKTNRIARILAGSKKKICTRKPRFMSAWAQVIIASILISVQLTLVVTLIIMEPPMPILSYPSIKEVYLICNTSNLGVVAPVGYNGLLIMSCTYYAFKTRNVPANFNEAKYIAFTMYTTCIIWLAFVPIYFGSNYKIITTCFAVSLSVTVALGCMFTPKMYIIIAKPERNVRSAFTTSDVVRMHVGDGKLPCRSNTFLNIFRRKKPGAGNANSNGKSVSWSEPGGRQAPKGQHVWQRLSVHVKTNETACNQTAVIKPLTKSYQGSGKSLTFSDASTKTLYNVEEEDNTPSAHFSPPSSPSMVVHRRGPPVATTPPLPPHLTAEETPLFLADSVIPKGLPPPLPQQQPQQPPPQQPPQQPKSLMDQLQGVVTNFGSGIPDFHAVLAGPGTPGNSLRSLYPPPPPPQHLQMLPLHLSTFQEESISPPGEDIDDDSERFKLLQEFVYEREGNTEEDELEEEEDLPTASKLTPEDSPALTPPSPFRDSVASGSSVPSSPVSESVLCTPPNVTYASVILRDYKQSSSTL

Take `Cc1onc(O)c1CCC(N)C(=O)O` (stereo not given): the pEC50 in assay [1] is less than 3.00; in assay [2], less than 2.52; in assay [3], 4.09; in assay [4] it was less than 3.00.
On to `N[C@H](CCCC(=O)O)C(=O)O`, for which the pEC50 in assay [1], in assay [3] and in assay [4] was less than 3.00 each time.
At Glutamate NMDA receptor, `Cc1o[nH]c(=O)c1CC[C@@H](N)C(=O)O` had a pIC50 of 3.88. Moreover, the pEC50 in assay [1] is less than 3.00; in assay [2], less than 3.00; in assay [5], less than 3.00; in assay [6], less than 3.00; in assay [3], less than 3.00; in assay [7], less than 2.30. Further, in assay [4], the negative logarithm of the EC50 (pEC50) is less than 3.00.
In the case of `Cc1onc(O)c1CC[C@H](N)C(=O)O`, the pEC50 in assay [1] was less than 3.00; in assay [2] it was less than 3.00; in assay [5] it was less than 3.00; in assay [6], less than 3.00; in assay [3], 4.24; in assay [7] it was less than 2.30. The same molecule showed a pEC50 in assay [4] of less than 3.00.
As to `N[C@@H](CCP(=O)(O)O)C(=O)O`, the pEC50 in assay [1] is 3.00; in assay [2] it was 6.04; in assay [6], less than 3.00; in assay [3] it was 6.24; in assay [7], 3.60; in assay [4] it was 3.00.
On to `N[C@@H](CCCC(=O)O)C(=O)O` [(S)-2-AMINOADIPIC ACID], for which the pEC50 is 4.46 in assay [1], less than 2.52 in assay [2], 3.85 in assay [3] and less than 3.00 in assay [4].
For `N[C@H](CCC(=O)O)C(=O)O` [D-GLUTAMATE], the pEC50 is 4.92 in assay [2], 5.05 in assay [5] and 2.27 in assay [7].

The values above are taken from ChEMBL document CHEMBL1130227, “(S)-homo-AMPA, a specific agonist at the mGlu6 subtype of metabotropic glutamic acid receptors” (J Med Chem, 1997).
